What all share (type): functional
The species entered for assay [1] is Mus musculus. Briefly: Ability to antagonize p-chloroamphetamine-induced depletion of brain serotonin in mouse. Summed up:
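Male albino mice (16–20 g), groups of five; compound given ip as aqueous solution, then 1 h later p-chloroamphetamine HCl 20.6 mg/kg ip. Decapitation 6 h after that; whole brains frozen on dry ice, stored at -15 °C, serotonin measured by HPLC with electrochemical detection. ED50 from dose-response.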

The species named for assay [2] is Rattus norvegicus. The assay is described as follows: Ability to antagonize saccharin-induced drinking (palatability-induced ingestion) in rats. Summed up: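 Long-Evans hooded male rats (400–600 g, n=24), individually housed, given 2 h weekday access to 0.01 M sodium saccharin; water and chow free except 0.5 h before and during access. Drug ip, 1 mL/kg, 0.5 h before access. Intake expressed as ratio to nearest noninjection (Thursday) control, normalized to distilled-water group = 100%; mean of four to six rats; ED50 with 95% confidence limits.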

The species entered for assay [3] is Mus musculus. Briefly: Antagonistic activity against acetic acid induced abdominal constriction (writhing) in mice. The following applies: Abdomen. An outline of the steps:
(§1)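 Male CF-1 mice (~20 g), fasted overnight, five per point, each used once. Drug given sc in distilled water, 10 mL/kg, 20 min before 0.6% acetic acid ip (10 mL/kg). Writhes counted for 10 min starting 5 min after acid. Percent inhibition versus same-day controls; ED50 by probit least-squares of log dose.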
(Writhing tests count abdominal constrictions after an irritant is injected.)

The species entered for assay [4] is Mus musculus. The assay is described as follows: Inhibition of serotonin uptake carrier in mice.
Assay [5] has as its system Mus musculus. Briefly: Antagonistic activity against acetic acid induced abdominal constriction (writhing) in mice, when administered in combination with 0.2 mg/kg of morphine. The following applies: Abdomen. Summed up: as §1

One may read the ED50 as the midpoint of the dose-response relation. By Ki is commonly meant the dissociation constant of the complex between target and ligand, obtained from inhibition or displacement. Low readings indicate a stronger hold on the target, high ones a looser hold on the target.

With `CNCC[C@H](Oc1ccc(C(F)(F)F)cc1)c1ccccc1`, the ED50 in assay [1] was 2.1 mg/kg; in assay [2] it was 4.9 mg/kg; in assay [3], 25.7 mg/kg; in assay [5], 5.7 mg/kg. In assay [4], affinity was put at a Ki of 0.033 µM.
Consider `CNCC[C@@H](Oc1ccc(C(F)(F)F)cc1)c1ccccc1` [R-FLUOXETINE], for which the median effective dose (ED50) was determined as 1.2 mg/kg in assay [1], 6.1 mg/kg in assay [2], 15.3 mg/kg in assay [3] and 3.6 mg/kg in assay [5]. For the same compound, the Ki in assay [4] was found to be 0.021 µM.

For the origin of these results see ChEMBL document CHEMBL1124157, “Absolute configurations and pharmacological activities of the optical isomers of fluoxetine, a selective serotonin-uptake inhibitor” (J Med Chem, 1988).
